According to ChEMBL document CHEMBL1149157, “Synthesis and structure-activity relationship of novel antitumoral platinum xanthate complexes” (J Med Chem, 2004):
pIC50: −log10 of the molar value.

How the values were obtained:
Assay type in all cases: functional, cell-based, Homo sapiens
[1] = test system: SK-OV-3; experiment: Cytotoxic activity was determined in vitro in SK-OV-3 cell line culture at pH 6.8
How it was run: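 SK-OV-3 seeded at 1×10^6 cells/plate. Next day, placed in pH 6.8 medium (1.3 g NaHCO3/L, HCl-treated serum, 5% CO2). Given 2 h at 37°C, in quadruplicate, of 50–0.8 µg/mL (1:2; acetone ≤5%), then drug-free pH 7.4 medium until controls were confluent. Formaldehyde-fixed and crystal violet-stained, A550. IC50 from dose–response curves, mean of four assays ± SD.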

[2] = test system: KB; experiment: Cytotoxic activity was determined in vitro in KB cell line culture at pH 7.4
How it was run: (§1)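 Using pH 7.4 medium (2.2 g NaHCO3/L) on cells plated a day earlier at 2×10^6/plate, with equilibration in 5% CO2. Compounds were applied for 2 h at 37°C in quadruplicate at 50–0.8 µg/mL (1:2; acetone ≤5%), followed by drug-free pH 7.4 medium until controls were confluent. Fixed and stained with crystal violet, dye eluted with ethanol/1% acetic acid, read at 550 nm. IC50 from curves, mean of four ± SD.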

[3] = test system: LXF-289 cell line; experiment: Cytotoxic activity was determined in vitro in LXF-289 cell line culture at pH 6.8
How it was run: (§2)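 Seeded at 2×10^6 cells/plate. Next day, switched to pH 6.8 medium (1.3 g NaHCO3/L, serum acidified with 1 N HCl) and equilibrated in 5% CO2. Exposed for 2 h at 37°C in quadruplicate to 50–0.8 µg/mL (1:2 series; acetone ≤5%), then given drug-free pH 7.4 medium until controls were confluent. Read by formaldehyde fixation and crystal violet at 550 nm. IC50 from dose–response curves, mean of four assays ± SD.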

[4] = test system: Calu-6; experiment: Cytotoxic activity was determined in vitro in Calu-6 cell line culture at pH 6.8; how it was run: as §2
[5] = test system: SK-OV-3; experiment: Cytotoxic activity was determined in vitro in SK-OV-3 cell line culture at pH 7.4
How it was run: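 With 1×10^6 cells/plate seeded, medium was changed the next day to pH 7.4 (2.2 g NaHCO3/L) under 5% CO2. Cells were exposed 2 h at 37°C in quadruplicate to a 1:2 series of 50–0.8 µg/mL (acetone ≤5%), then given drug-free pH 7.4 medium until controls were confluent. Crystal violet read at 550 nm after formaldehyde fixation. IC50 from curves; mean of four assays ± SD.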

[6] = test system: MCF7; experiment: Cytotoxic activity was determined in vitro in MCF-7 cell line culture at pH 7.4; how it was run: as §1
[7] = test system: SK-MEL-25; experiment: Cytotoxic activity was determined in vitro in SK-MEL-25 cell line culture at pH 7.4
How it was run: (§3)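 Plated at 2×10^6 cells/plate. After one day, medium was replaced with pH 7.4 medium (2.2 g NaHCO3/L) and equilibrated under 5% CO2. Cells got 2 h at 37°C, in quadruplicate, of a 1:2 series 50–0.8 µg/mL (acetone ≤5%), then drug-free pH 7.4 medium for 24–96 h until controls were confluent. Fixed with 3% formaldehyde, stained with 1% crystal violet, A550. IC50 from dose–response curves; mean of four assays ± SD.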

[8] = test system: KB; experiment: Cytotoxic activity was determined in vitro in KB cell line culture at pH 6.8
How it was run: (§4)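 Cells at 2×10^6/plate were moved the next day into pH 6.8 medium (1.3 g NaHCO3/L; serum given 1 N HCl; 30 min 5% CO2). Treated 2 h at 37°C, quadruplicate, 50–0.8 µg/mL in 1:2 steps (acetone ≤5%), then grown in drug-free pH 7.4 medium to control confluence. Crystal violet stain eluted with ethanol/1% acetic acid before A550. IC50 from curves, mean of four assays ± SD.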

[9] = test system: SK-MEL-25; experiment: Cytotoxic activity was determined in vitro in SK-MEL-25 cell line culture at pH 6.8; how it was run: as §2
[10] = test system: MCF7; experiment: Cytotoxic activity was determined in vitro in MCF-7 cell line culture at pH 6.8; how it was run: as §4
[11] = test system: LXF-289 cell line; experiment: Cytotoxic activity was determined in vitro in LXF-289 cell line culture at pH 7.4; how it was run: as §3
[12] = test system: Calu-6; experiment: Cytotoxic activity was determined in vitro in Calu-6 cell line culture at pH 7.4; how it was run: as §3

| Substance | pIC50 [1] | pIC50 [2] | pIC50 [3] | pIC50 [4] | pIC50 [5] | pIC50 [6] | pIC50 [7] | pIC50 [8] | pIC50 [9] | pIC50 [10] | pIC50 [11] | pIC50 [12] |
| --- | --- | --- | --- | --- | --- | --- | --- | --- | --- | --- | --- | --- |
| 2,6-bis(cyclopropylmethoxy)-1,3,5,7-tetrathia-4-platinaspiro[3.3]heptane | 4.02 | 4.14 | < 3.99 | 4.77 | 4.17 | 4.05 | 4.07 | 4.48 | 4.19 | 4.02 | < 3.99 | 4.48 |
| 2,6-bis(2,2-dimethylpropoxy)-1,3,5,7-tetrathia-4-platinaspiro[3.3]heptane | < 4.07 | < 4.02 | 4.23 | 4.60 | < 4.07 | < 4.07 | 4.08 | < 4.02 | 4.14 | 4.21 | 4.12 | 4.57 |
| 2,6-bis(pentyloxy)-1,3,5,7-tetrathia-4-platinaspiro[3.3]heptane | 4.51 | 4.60 | 4.42 | 5.05 | 4.18 | 4.47 | 4.49 | 4.80 | 4.72 | 5.00 | 4.21 | 4.82 |
| 2,6-bis(3-methylbutoxy)-1,3,5,7-tetrathia-4-platinaspiro[3.3]heptane | 4.62 | 4.72 | 4.64 | 5.22 | 4.68 | 4.40 | 4.46 | 4.46 | 4.70 | 4.64 | 4.15 | 4.68 |
| CISPLATIN | 4.19 | 4.28 | 3.95 | 4.80 | 4.05 | 3.80 | 4.05 | 4.26 | 4.11 | 3.97 | 4.08 | 4.60 |
| 2,6-bis(2-methylpropoxy)-1,3,5,7-tetrathia-4-platinaspiro[3.3]heptane | 4.49 | 4.33 | 4.72 | 5.05 | 4.21 | 4.64 | 4.68 | 4.52 | 4.82 | 4.57 | 4.43 | 5.00 |
| 2,6-diethoxy-1,3,5,7-tetrathia-4-platinaspiro[3.3]heptane | 4.07 | 4.24 | 4.35 | 4.68 | 4.01 | 4.33 | 4.25 | 4.74 | 4.68 | 4.92 | 4.04 | 4.62 |
| 2,6-dibutoxy-1,3,5,7-tetrathia-4-platinaspiro[3.3]heptane | 4.48 | 4.49 | 4.62 | 5.15 | 4.05 | 4.60 | 4.66 | 4.80 | 5.00 | 5.15 | 4.41 | 4.72 |
| 2,6-bis(octyloxy)-1,3,5,7-tetrathia-4-platinaspiro[3.3]heptane | < 4.08 | < 4.08 | 4.52 | 4.64 | < 4.08 | 4.51 | < 4.08 | < 4.08 | 4.25 | 4.51 | 4.08 | 4.25 |
| 2,6-dicyclobutoxy-1,3,5,7-tetrathia-4-platinaspiro[3.3]heptane | 4.77 | 4.70 | 4.43 | 5.52 | 4.72 | 4.68 | 4.92 | 5.22 | 5.15 | 4.96 | 4.36 | 5.15 |
| 2,6-bis(2-methylbutoxy)-1,3,5,7-tetrathia-4-platinaspiro[3.3]heptane | 4.64 | 4.41 | 4.72 | 5.05 | 4.46 | 4.57 | 4.49 | 4.51 | 4.77 | 4.72 | 4.36 | 4.72 |
| 2,6-bis({tricyclo[5.2.2.0^{2,6}]undecan-8-yloxy})-1,3,5,7-tetrathia-4-platinaspiro[3.3]heptane | < 4.42 | < 4.11 | < 4.42 | 5.10 | < 4.42 | < 4.42 | < 4.42 | < 4.11 | < 4.42 | 4.49 | < 4.42 | 4.74 |
| 2,6-bis[(3,3-dimethylbutan-2-yl)oxy]-1,3,5,7-tetrathia-4-platinaspiro[3.3]heptane | 4.74 | 5.15 | 4.82 | 5.05 | 4.47 | 5.05 | 4.96 | 5.30 | 5.00 | 5.15 | 4.74 | 5.05 |
| 2,6-dipropoxy-1,3,5,7-tetrathia-4-platinaspiro[3.3]heptane | 4.35 | 4.42 | 4.43 | 5.15 | 4.30 | 5.05 | 4.68 | 4.92 | 5.00 | 5.40 | 4.31 | 4.68 |
